ChEMBL document CHEMBL1133520, “Design, synthesis, and biological evaluation of potent and selective amidino bicyclic factor Xa inhibitors” (J Med Chem, 2000)
Where “and” joins values, the source holds several entries; their conditions need not be identical. Identical values can stand only once.

Tests used:
[1] = target: Coagulation factor X (Homo sapiens, UniProt P00742); assay: Binding affinity against human coagulation factor X
[2] = target: Serine protease 1 (Homo sapiens, UniProt P07477); assay: Binding affinity against human trypsin
Chain of Serine protease 1 (P07477 whole entry): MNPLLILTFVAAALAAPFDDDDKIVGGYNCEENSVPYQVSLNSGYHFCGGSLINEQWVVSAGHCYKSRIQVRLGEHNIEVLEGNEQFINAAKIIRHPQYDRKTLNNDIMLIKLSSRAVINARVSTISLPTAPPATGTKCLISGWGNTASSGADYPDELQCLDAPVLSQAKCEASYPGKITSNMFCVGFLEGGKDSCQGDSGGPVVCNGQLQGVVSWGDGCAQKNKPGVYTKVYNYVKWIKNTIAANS
In short: (§1)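 Human purified enzymes in 0.1 M sodium phosphate, 0.2 M NaCl, 0.5% PEG 6000, pH 7.4. Inhibitor at 0.00316–10 μM in 8 half-log steps. Substrate S2222 for fXa and trypsin, S2366 for thrombin. Hydrolysis rate read at 405 nm over 30 min, with uninhibited controls. Ki calculated from % activity, Km and substrate concentration. Run in duplicate against internal standards.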

[3] = target: Prothrombin (Homo sapiens, UniProt P00734); assay: Binding affinity against human thrombin; in short: as §1
[4] = target: T1, Coagulation factor X (Oryctolagus cuniculus, UniProt O19045); assay: Binding affinity against Coagulation factor X from rabbit purified enzyme
T1 sequence (O19045 whole entry): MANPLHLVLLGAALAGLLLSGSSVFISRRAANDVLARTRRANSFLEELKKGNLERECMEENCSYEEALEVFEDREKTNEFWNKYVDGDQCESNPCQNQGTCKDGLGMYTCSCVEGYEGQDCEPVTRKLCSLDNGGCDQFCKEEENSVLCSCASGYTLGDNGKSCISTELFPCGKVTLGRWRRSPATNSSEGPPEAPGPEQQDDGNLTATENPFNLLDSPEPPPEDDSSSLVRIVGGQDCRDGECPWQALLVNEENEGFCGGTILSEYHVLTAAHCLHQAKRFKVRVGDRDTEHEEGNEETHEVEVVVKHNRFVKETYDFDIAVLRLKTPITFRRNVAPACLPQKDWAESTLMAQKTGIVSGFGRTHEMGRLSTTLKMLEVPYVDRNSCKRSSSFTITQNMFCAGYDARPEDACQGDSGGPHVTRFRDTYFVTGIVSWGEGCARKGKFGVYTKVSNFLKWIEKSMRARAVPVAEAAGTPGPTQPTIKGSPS

[5] = Distribution volume at steady state in dog; type: ADME, organism-based, Canis lupus familiaris; conditions: in vivo, read-out: Vdss
In short: (§2)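 Given intravenously (rabbit: 10 mg/kg/h infusion over 60 min; dog: iv). Plasma protein-precipitated with acetonitrile; quantitation limit 5 nM. Noncompartmental fit. Half-life by nonlinear regression, AUC by trapezoidal rule. Clearance = dose/AUC0→∞. Vdss = Cl × MRT, with MRT = AUMC/AUC.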

[6] = Cmax values of the compound; type: ADME, organism-based; conditions: in vivo; in short: as §2
[7] = plasma clearance in dog; type: ADME, organism-based, Canis lupus familiaris; in short: as §2
[8] = (§3) Half life period of the compound; type: ADME; in short: as §2
[9] = species: Oryctolagus cuniculus; assay: Tested for inhibition of thrombus formation using arterio-venous shunt device in rabbit; type: functional
In short: (§4)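 Rabbit arteriovenous shunt containing silk thread; blood circulated 40 min, then the thread and thrombus were weighed. Compound or saline vehicle infused iv via jugular vein from 1 h before circulation through the end (100 min total). Percent inhibition of thrombus weight per treatment group; ID50 estimated by linear regression.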

[10] = species: Oryctolagus cuniculus; assay: Distribution volume at steady state in rabbit; conditions: in vivo, read-out: Vdss
[11] = as §3; type: ADME; in short: as §2; remark: listed apart in the source
[12] = plasma clearance in rabbit
[13] = target: T1, Coagulation factor X; assay: Binding affinity against fXa from rabbit purified enzyme
[14] = system: Oryctolagus cuniculus; assay: Tested for inhibition of thrombus formation using arterio-venous shunt device in rabbit at 0.008-1 mg/kg/h; type: functional; in short: as §4

Chain of Coagulation factor X (Homo sapiens, UniProt P00742) (P00742 41-179 limits assumed): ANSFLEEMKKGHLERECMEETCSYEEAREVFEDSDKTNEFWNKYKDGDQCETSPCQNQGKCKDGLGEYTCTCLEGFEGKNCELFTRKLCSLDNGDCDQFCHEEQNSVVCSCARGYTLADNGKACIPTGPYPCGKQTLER
Chain of Coagulation factor X (Homo sapiens, UniProt P00742) (P00742 235-488 limits assumed): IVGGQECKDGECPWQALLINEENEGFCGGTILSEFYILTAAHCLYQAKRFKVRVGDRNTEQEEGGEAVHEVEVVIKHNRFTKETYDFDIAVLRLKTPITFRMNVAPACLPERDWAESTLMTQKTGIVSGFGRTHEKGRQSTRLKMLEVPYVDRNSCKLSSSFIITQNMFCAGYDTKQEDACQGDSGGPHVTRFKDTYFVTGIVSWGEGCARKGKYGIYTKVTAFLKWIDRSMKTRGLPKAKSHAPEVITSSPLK

| Structure (SMILES) | Ki [1] | Ki [2] | Ki [3] | also measured |
| --- | --- | --- | --- | --- |
| CN(C)S(=O)(=O)c1ccccc1-c1ccc(NC(=O)Cc2c[nH]c3ccc(C(=N)N)cc23)cc1 | 7 nM | 390 nM | 1700 nM |  |
| N=C(N)c1ccc2cnn(CC(=O)Nc3ccc(-c4ccccc4S(N)(=O)=O)cn3)c2c1 | 3.1 nM | 41 nM | 6800 nM |  |
| N=C(N)c1ccc2[nH]cc(CC(=O)Nc3ccc(-c4ccccc4S(N)(=O)=O)cc3Cl)c2c1 | 0.7 nM | 140 nM | 500 nM | Ki [4]: 0.79 nM; Vd [5]: 2.01 L/kg; Cmax [6]: 650 nM; clearance [7]: 50 mL/min/kg; half-life [8]: 1.75 h; ID50 [9]: 0.35 µM/h/kg |
| CCNS(=O)(=O)c1ccccc1-c1ccc(NC(=O)Cc2c[nH]c3ccc(C(=N)N)cc23)cc1 | 4.1 nM | 160 nM | 800 nM |  |
| N=C(N)c1ccc2[nH]cc(CC(=O)Nc3ccc(-c4ccccc4S(N)(=O)=O)cc3F)c2c1 | 3.1 nM | 270 nM | 2100 nM | Vd [5]: 0.87 L/kg; Cmax [6]: 1630 nM; clearance [7]: 18.3 mL/min/kg; half-life [8]: 2.5 h |
| N=C(N)c1ccc2c(c1)ncn2CC(=O)Nc1ccc(-c2ccccc2)cc1 | 3900 nM | > 2500 nM | 12500 nM |  |
| N=C(N)c1ccc2c(c1)ncn2CC(=O)Nc1ccc(-c2ccccc2S(N)(=O)=O)cc1 | 400 nM | 130 nM | 2700 nM |  |
| N=C(N)c1ccc2[nH]cc(CC(=O)Nc3ccc(-c4ccccc4S(N)(=O)=O)cn3)c2c1 | 0.92 nM and 0.44 nM | 150 nM | 2100 nM | Ki [4]: 0.93 nM; Vd [5]: 1.9 L/kg; Cmax [6]: 2200 nM; clearance [7]: 61.7 mL/min/kg; half-life [8]: 0.4 h; ID50 [9]: 0.3 µM/h/kg |
| CCOC(=O)C(CCc1ccc(C(=N)N)cc1)Cn1cnc2cc(C(=N)N)ccc21 (stereo not drawn) | 2200 nM |  | > 21000 nM |  |
| CCOC(=O)C(CCc1ccc(C(=N)N)cc1)Cn1cnc2ccc(C(=N)N)cc21 (stereo not drawn) | 11900 nM |  | > 21000 nM |  |
| N=C(N)c1ccc2ncn(CC(=O)Nc3ccc(-c4ccccc4S(N)(=O)=O)cc3)c2c1 | 2.4 nM | 47 nM | 2200 nM | Vd [10]: 3.04 L/kg; half-life [11]: 0.96 h; Cmax [6]: 3850 nM; clearance [12]: 73.3 mL/min/kg |
| N=C(N)c1ccc2ncn(CC(=O)c3ccc(-c4ccccc4S(N)(=O)=O)cc3)c2c1 | 240 nM | 300 nM | 2800 nM |  |
| N=C(N)c1ccc2[nH]cc(CC(=O)Nc3ccc(-c4ccccc4S(N)(=O)=O)cc3)c2c1 |  | 160 nM | 1600 nM and 900 nM | Vd [5]: 0.38 L/kg; Ki [13]: 6 nM; half-life [11]: 1.22 h; Cmax [6]: 1510 nM and 8700 nM; clearance [7]: 20.3 mL/min/kg; half-life [8]: 0.79 h; ID50 [9]: 1.7 µM/h/kg |
| CCCNS(=O)(=O)c1ccccc1-c1ccc(NC(=O)Cc2c[nH]c3ccc(C(=N)N)cc23)cc1 | 8 nM | 180 nM | 400 nM |  |
| CCOC(=O)C(CCc1cccc(C(=N)N)c1)Cn1cnc2ccc(C(=N)N)cc21 (stereo not drawn) | 700 nM | 820 nM | 1900 nM |  |
| N=C(N)c1ccc2ncn(CC(=O)c3ccc(-c4ccccc4)cc3)c2c1 | 120 nM | 320 nM | 1200 nM |  |
| N=C(N)c1ccc2c(c1)C(CC(=O)Nc1ccc(-c3ccccc3S(N)(=O)=O)cc1)CN2 (single isomer, unassigned; (-)) | 52 nM | 400 nM | 17000 nM |  |
| CCOC(=O)C(CCc1cccc(C(=N)N)c1)Cn1cnc2cc(C(=N)N)ccc21 (stereo not drawn) |  | 220 nM | 2000 nM |  |
| CN(C(=O)Cc1c[nH]c2ccc(C(=N)N)cc12)c1ccc(-c2ccccc2S(N)(=O)=O)cc1 | 41 nM | 600 nM | 14000 nM |  |
| N=C(N)c1ccc2[nH]cc(CC(=O)Nc3ccc(-c4ccccc4S(N)(=O)=O)cc3I)c2c1 | 0.6 nM | 240 nM | 200 nM |  |
| N=C(N)c1ccc2c(c1)ncn2CC(=O)c1ccc(-c2ccccc2)cc1 |  |  | > 21000 nM |  |
| Cc1cc(-c2ccccc2S(N)(=O)=O)ccc1NC(=O)Cc1c[nH]c2ccc(C(=N)N)cc12 | 2.3 nM | 340 nM | 1000 nM |  |
| Cn1cc(CC(=O)Nc2ccc(-c3ccccc3S(N)(=O)=O)cn2)c2cc(C(=N)N)ccc21 | 89 nM | 1500 nM | 21000 nM |  |
| N=C(N)c1ccc2[nH]cc(CC(=O)Nc3ccc(-c4ccccc4S(N)(=O)=O)cc3Br)c2c1 | 0.32 nM | 120 nM | 200 nM | Ki [4]: 0.9 nM; Vd [5]: 0.67 L/kg; ID50 [14]: 0.14 µM/h/kg; Cmax [6]: 1430 nM; clearance [7]: 22.3 mL/min/kg; half-life [8]: 1.8 h |
| N=C(N)c1ccc2ncn(CC(=O)Nc3ccc(-c4ccccc4)cc3)c2c1 | 220 nM | 480 nM | 4700 nM |  |
| N=C(N)c1ccc2c(c1)C(CC(=O)Nc1ccc(-c3ccccc3S(N)(=O)=O)cc1)CN2 (single isomer, unassigned; (+)) | 0.71 nM | 140 nM | 1500 nM |  |
| CNS(=O)(=O)c1ccccc1-c1ccc(NC(=O)Cc2c[nH]c3ccc(C(=N)N)cc23)cc1 | 3.4 nM | 120 nM | 900 nM |  |
